TCR-CD3 inh: inhibitors of human TCR-CD3 interaction, primary screen, biochemical, fluorescence, TAMRA-labeled TCR probe | T-cell receptor (TCR) | inhibition, % at 9.4 µM | actives 0.37% (n = 360,000) | AID 651800, 2012; in the data active = inhibition above about 19%;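 also: recombinant mutant TCR 2C K166C tagged with TAMRA read by polarization; 0% = receptor in buffer alone and 100% = receptor with positive control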
ABHD4 inh: ABHD4 inhibitors, primary screen, biochemical, fluorescence polarization, mouse; (Lyso)-N-acylphosphatidylethanolamine lipase (Mus musculus), Q8VD66; purified mABHD4, FP-Rh probe fluorescence polarization; inhibition, % at 8.92 µM; actives 0.54% (n = 370,000); AID 720543, 2013;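 active = inhibition exceeding the mean over every tested compound plus 3 SD, cut at about 30% in these data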;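 also: 0% = plate median of compound wells and 100% = S159A mutant with DMSO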
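system = mouse ABHD4 enzyme, wild type | medium = HEPES pH 7.0, NaCl, Pluronic buffer | also added = FP-Rh probe | incubation = Enzyme–compound pre-incubation 45 min, then probe 60 min, both 25 °C | technique = fluorescence polarization, excitation 525 nm, emission 598 nm, BODIPY TMR filters | controls = S159A mutant high control, sample median low control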
SIAE inh: human SIAE inhibitors, primary screen, biochemical, fluorescence polarization, FP-Rh probe, 1536-well HTS; actives 0.69% (n = 370,000); inhibition, % at 9.66 µM; SIAE FP-Rh probe binding;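 active = inhibition above a cutoff: mean of compounds within the control limits plus 3 SD of those, cut at about 17% in these data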;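 also: 0% = plate median of compound wells and 100% = probe without SIAE protein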
pPAFAH inh: pPAFAH enzyme inhibitors, primary screen, biochemical, fluorescence polarization, human; Platelet-activating factor acetylhydrolase (Homo sapiens), Q13093; recombinant pPAFAH, FP-rhodamine probe fluorescence polarization; inhibition, % at 3.39 µM; actives 1.5% (n = 330,000); AID 463082, 2010;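 active = inhibition above the mean inhibition across the screen plus 3 SD, cut at about 25% in these data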;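 also: inhibitors block binding of the rhodamine activity-based probe so polarization drops; 0% = enzyme with DMSO and 100% = wells lacking pPAFAH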
Target sequence (Q13093 whole entry, looked up): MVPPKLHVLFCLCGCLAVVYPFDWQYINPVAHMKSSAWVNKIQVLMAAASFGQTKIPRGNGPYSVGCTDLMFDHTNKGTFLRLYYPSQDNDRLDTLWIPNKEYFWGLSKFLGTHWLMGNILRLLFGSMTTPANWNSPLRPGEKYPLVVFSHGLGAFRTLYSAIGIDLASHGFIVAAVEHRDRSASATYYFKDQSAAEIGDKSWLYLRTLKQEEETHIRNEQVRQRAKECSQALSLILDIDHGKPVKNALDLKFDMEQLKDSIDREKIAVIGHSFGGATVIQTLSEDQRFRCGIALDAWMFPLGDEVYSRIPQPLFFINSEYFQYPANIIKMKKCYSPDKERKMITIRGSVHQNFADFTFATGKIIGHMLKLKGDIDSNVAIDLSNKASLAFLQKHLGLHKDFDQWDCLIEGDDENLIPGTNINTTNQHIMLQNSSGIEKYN
HTRA1 inhibitor: HTRA1 serine protease inhibitors, primary screen, biochemical, fluorescence polarization, HTS; recombinant HTRA1, FP-rhodamine activity-based probe; inhibition, % at 5.96 µM; actives 0.5% (n = 340,000); AID 504803, 2011; in the data active = inhibition above about 36%;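 also: 0% = enzyme with DMSO and 100% = wells lacking enzyme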
The depositor's hits bear a star. In the library only some 2.3% were active in any assay of this set; here they are far more common.

Results for CCCCNC(=O)C1C(c2ccc(C(F)(F)F)cc2)=Nc2ccccc2N1C(C)=O (stereo not drawn) ?
TCR-CD3 inh: 6; ABHD4 inh: -9; SIAE inh: 2

What do the screens show for `CC[C@]12c3[nH]c4cc(CCC(=O)N(C)C)ccc4c3CCN1C(=O)[C@@H](CC(=O)NC/C=C(\C)CCC=C(C)C)C[C@@H]2C(=O)N1CCN(C(=O)c2ccco2)CC1`?
pPAFAH inh: 34*; HTRA1 inhibitor: -14

How did COC(=O)[C@]12C[C@H](CC(=O)NCCCCc3ccccc3)C(=O)N(CCc3ccc(OC)c(OC)c3)C1=C[C@H](C1CCCC1)O[C@@H]2C do in these assays?
ABHD4 inh: 0; SIAE inh: -3

How did COC(=O)[C@@]12CCCCC3=C1N(CCC3)C(=O)[C@H]2CC(=O)N1CCCC1 do in these assays?
ABHD4 inh: -2; SIAE inh: 10

What do the screens show for `O=C1NC(=Nc2ccccc2)SC1Cc1cccc(Cl)c1Cl` (stereo not drawn)?
TCR-CD3 inh: -7; ABHD4 inh: 0; SIAE inh: -1; pPAFAH inh: 29*; HTRA1 inhibitor: -6

How did COc1cccc(/C=C2/SC(=S)N(CC(=O)NNC(=O)c3ccccc3OC)C2=O)c1 do in these assays?
TCR-CD3 inh: 17; ABHD4 inh: -10; SIAE inh: -5; pPAFAH inh: 8; HTRA1 inhibitor: 11

How did O=C(Oc1ccc2c(-c3ccccc3)cc(=O)oc2c1)C1CCCCC1 do in these assays?
TCR-CD3 inh: -2; ABHD4 inh: -3; SIAE inh: 1; pPAFAH inh: 31*; HTRA1 inhibitor: -14

Results for CCN(CC)c1nc(C)nc2c1nnn2Cc1ccccc1 ?
ABHD4 inh: -1; SIAE inh: 14

Results for Cn1c2ccccc2c2cc(/C=N/NC(=O)c3ccccc3F)ccc21 ?
TCR-CD3 inh: 8; ABHD4 inh: -23; SIAE inh: -7; pPAFAH inh: 2; HTRA1 inhibitor: -41

Results for COC(=O)C1=C(C)N(Cc2ccccc2C(F)(F)F)C(=NCc2ccc(OC)cc2)NC1c1ccccc1 (stereo not drawn) ?
TCR-CD3 inh: 4; ABHD4 inh: 13; SIAE inh: 9

What do the screens show for `Cc1nn(-c2ccccc2)c2sc(C(=O)N3CCN(Cc4ccccc4)CC3)cc12`?
ABHD4 inh: -21; SIAE inh: -16

What do the screens show for `CCCCNc1c(-c2ccc(SC(C)CC)cc2)nc2cnccn12` (stereo not drawn)?
pPAFAH inh: 34*; HTRA1 inhibitor: 11

What do the screens show for `Cc1ccc(C(=O)OCC(=O)c2ccc(CC(=O)N3CCOCC3)s2)cc1C`?
TCR-CD3 inh: -3; ABHD4 inh: -4; SIAE inh: -4; pPAFAH inh: 27*; HTRA1 inhibitor: 1

How did COc1ccc(CN2C(=O)CN(S(C)(=O)=O)CC2(C)C(=O)Nc2c(C)cccc2C)cc1OC (stereo not drawn) do in these assays?
TCR-CD3 inh: -2; ABHD4 inh: 9; SIAE inh: 2

How did O=C(Cn1cnc2scc(-c3ccccc3)c2c1=O)NCc1ccco1 do in these assays?
TCR-CD3 inh: 0; ABHD4 inh: 4; SIAE inh: -4; pPAFAH inh: 25*; HTRA1 inhibitor: -8

How did C=CCNC(=O)C1CC(=O)N(c2ccc(OCC(=O)Nc3ccccc3)cc2)C1 (stereo not drawn) do in these assays?
TCR-CD3 inh: 4; ABHD4 inh: 5; SIAE inh: 18*; pPAFAH inh: -1; HTRA1 inhibitor: -10

Results for CCN(CC)c1ccc(/C=C2\CCC(/C=N/NC(=O)c3ccc(=O)n(C)c3)=C2N2CCOCC2)cc1 ?
TCR-CD3 inh: -7; ABHD4 inh: -1; SIAE inh: 10; pPAFAH inh: 29*; HTRA1 inhibitor: 8

What do the screens show for `O=C(C=C1SCCS1)/C=C/c1ccco1`?
TCR-CD3 inh: 12; ABHD4 inh: 8; SIAE inh: 0; pPAFAH inh: 25*; HTRA1 inhibitor: -3

Results for O=C(CN1C(=O)/C(=C/c2ccco2)SC1=S)Nc1ccc(O)c(C(=O)O)c1 ?
TCR-CD3 inh: -1; ABHD4 inh: -29; SIAE inh: -8; pPAFAH inh: 33*; HTRA1 inhibitor: 3

Assay outcomes from PubChem.
